Published values collected from several papers.
Each line is one published result; the experiments were not run side by side.
Cell line: HCT-116
Read-out: cell growth or viability

CC[C@@]1(OC(=O)Cc2c(C)n(C(=O)c3ccc(Cl)cc3)c3ccc(OC)cc23)C(=O)OCc2c1cc1n(c2=O)Cc2cc3cc4c(cc3nc2-1)OCO4 — IC50 (MTT): 46 nM
O=c1ccc2cc3ccoc3cc2o1 — IC50 (WST-1; 48 h): 26100 nM
CC[C@@]1(OC(=O)[C@@H](N)CCSC)C(=O)OCc2c1cc1n(c2=O)Cc2cc3cc4c(cc3nc2-1)OCO4 — IC50 (MTT): 56 nM
O=c1ccc2ccc3occc3c2o1 — IC50 (WST-1; 48 h): 8700 nM
CC[C@@]1(OC(=O)[C@@H](N)CCCCN)C(=O)OCc2c1cc1n(c2=O)Cc2cc3cc4c(cc3nc2-1)OCO4 — IC50 (MTT): 28 nM
N.N.[Cl][Pt][Cl] — IC50 (48 h): 16300 nM
COc1ccc2c(c1)[nH]c1c(C)nccc12 — IC50 (MTT; 72 h): 25100 nM
CCC1(OC(=O)C(C)c2ccc3cc(OC)ccc3c2)C(=O)OCc2c1cc1n(c2=O)Cc2cc3cc4c(cc3nc2-1)OCO4 (stereo not shown) — IC50 (MTT): 2340 nM
CN[C@@H]1C[C@H]2O[C@@](C)([C@@H]1OC)n1c3ccccc3c3c4c(c5c6ccccc6n2c5c31)C(=O)NC4 — IC50 (MTT): 15 nM
CSC(=NNC(=O)c1ccc(O)cc1)SC — IC50 (MTT; 5 days): > 100000 nM
CC1=C(O)C(=O)C=C2C1=CC=C1[C@@]2(C)CC[C@@]2(C)[C@@H]3C[C@](C)(C(=O)O)CC[C@]3(C)CC[C@]12C — IC50 (MTT; 48 h): 430 nM
CC[C@@]1(O)C(=O)OCc2c1cc1n(c2=O)Cc2cc3cc4c(cc3nc2-1)OCO4 — IC50 (MTT; 72 h): 14 nM
COc1ccc2[nH]cc(CCNc3nccc(Nc4cccc5c4ccn5C)n3)c2c1 — IC50 (fluorescence; 72 h): 9.2 nM
N.N.[Cl][Pt][Cl] — IC50 (MTS; 72 h): 41700 nM
COc1cc2c3c(n(CCCN4CCOCC4)c(=O)c2cc1OC)-c1cc2c(cc1C3=O)OCO2 — IC50 (72 h): 0.618 µg/mL
CSC(=NNC(=O)c1ccc(Cl)c(Cl)c1)SC — IC50 (MTT; 5 days): 28000 nM
CC[C@@]1(OC(=O)[C@@H](N)C(C)C)C(=O)OCc2c1cc1n(c2=O)Cc2cc3cc4c(cc3nc2-1)OCO4 — IC50 (MTT): 46 nM
CC1=C(O)C(=O)C=C2C1=CC=C1[C@@]2(C)CC[C@@]2(C)[C@@H]3C[C@](C)(C(=O)OCCCn4cc(C=O)c5ccccc54)CC[C@]3(C)CC[C@]12C — IC50 (MTT; 48 h): 570 nM
N.N.[Cl][Pt][Cl] — IC50 (SRB): 5300 nM
